PRMT1 FP inh = inhibitors of human PRMT1; recombinant PRMT1, activity-based probe fluorescence polarization; AID 652257; Q99873; actives 1.3% (n = 370,000); inhibition, % at 2.79 µM;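 active means inhibition above about 21% made by adding two undisclosed values, limit read from the data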
mABHD4 FP = inhibitors of mouse ABHD4; Q8VD66; purified mABHD4, FP-Rh probe fluorescence polarization; inhibition, % at 8.92 µM; actives 0.54% (n = 370,000); AID 720543;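 active means inhibition exceeding the mean over every tested compound plus 3 SD, cut at about 30% in these data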
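Assay system: wild-type mouse ABHD4 protein; compound: single nominal dose of 8.92 µM, 0.89% DMSO final; schedule: 45 min + 60 min at 25 °C; measured by: FP readout, ex 525 nm / em 598 nm; evaluation: % inhibition of FP-Rh probe binding versus controls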
HTRA1 inh = inhibitors of human serine peptidase HTRA1; Q92743; recombinant HTRA1, FP-rhodamine activity-based probe, fluorescence polarization; inhibition, % at 5.96 µM; actives 0.5% (n = 340,000); in the data active means inhibition above about 36%
Target sequence (Q92743 whole entry, looked up): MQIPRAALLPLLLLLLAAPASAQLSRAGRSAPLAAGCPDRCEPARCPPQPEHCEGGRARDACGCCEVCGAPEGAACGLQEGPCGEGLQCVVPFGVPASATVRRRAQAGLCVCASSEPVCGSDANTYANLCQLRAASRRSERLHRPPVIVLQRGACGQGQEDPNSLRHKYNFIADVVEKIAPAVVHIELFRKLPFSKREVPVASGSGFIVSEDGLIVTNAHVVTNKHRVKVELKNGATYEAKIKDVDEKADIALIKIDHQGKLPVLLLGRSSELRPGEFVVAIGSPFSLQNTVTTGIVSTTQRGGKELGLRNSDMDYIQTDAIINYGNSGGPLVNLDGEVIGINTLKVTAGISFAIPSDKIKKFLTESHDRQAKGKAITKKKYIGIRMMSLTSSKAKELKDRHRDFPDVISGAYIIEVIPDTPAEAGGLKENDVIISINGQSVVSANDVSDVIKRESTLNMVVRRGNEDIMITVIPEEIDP
SIAE primary = blocks human sialic acid acetylesterase | SIAE FP-Rh probe binding, fluorescence polarization | actives 0.69% (n = 370,000) | Q9HAT2 | AID 1053197 | inhibition, % at 9.66 µM;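 active means inhibition above a cutoff: mean of compounds within the control limits plus 3 SD of those, cut at about 17% in these data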
rCAG binder = molecules binding r(CAG) RNA repeats; inhibition, % at 3 µM; r(CAG) RNA repeat, TO-PRO-1 dye displacement fluorescence; actives 1.3% (n = 370,000);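 active means inhibition above the plate cutoff, the mean of all test compounds on that plate plus 3 SD, cut at about 35% in these data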;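 further: higher means more dye released from RNA so lower well fluorescence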
rCAG bind conf = r(CAG) RNA repeat binding, confirmation; TO-PRO-1 dye displacement fluorescence; shares compounds with rCAG binder; actives 70% (n = 4,300); inhibition, % at 3 µM; AID 652065;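 active means inhibition above a per-plate cutoff, the mean inhibition of sample wells plus 3 SD, cut at about 35% in these data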;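 further: loss of TO-PRO-1 fluorescence as compound displaces dye from 1x1 AA loop RNA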
dCAG dye counter = DNA CAG dye complex inhibition counter-screen; inhibition, % at 3 µM; d(CAG) DNA oligo TO-PRO-1 dye displacement, fluorescence; shares compounds with rCAG binder; actives 94% (n = 4,300);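 active means inhibition above its plate's cutoff, the mean test-well inhibition plus 3 SD, cut at about 4.8% in these data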;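 further: hits displace the dye from DNA and so lower well fluorescence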
dCAG dye DR = DNA CAG dye complex inhibition, dose response counter-screen; shares compounds with rCAG binder; DNA CAG/GTC duplex TO-PRO-1 dye displacement fluorescence; IC50, µM; actives 20% (n = 250); AID 686960; in the data active means IC50 below about 10 µM
Hits are given with their value; n = inactive; x = not tested or not shown. A selection: hits, their analogues and other compounds. The true share with any hit is near 3.3%.

SMILES	PRMT1 FP inh	mABHD4 FP	HTRA1 inh	SIAE primary	rCAG binder	rCAG bind conf	dCAG dye counter	others
COCCCn1c2nc3ccccc3nc2c2c(=O)n(Cc3ccc(Cl)cc3)cnc21	n	n	n	n	n	x	x
Cc1ccc(S(=O)(=O)C2CS(=O)(=O)CC2O)cc1 (stereo unspecified)	n	n	n	n	n	x	x
CNc1nc2[nH]c(=O)c3c(c2s1)OC(N)=C(C#N)C3c1ccccc1 (stereo unspecified)	n	n	n	n	n	x	x
O=C(NC(Nc1ncc(S(=O)(=O)c2ccc([N+](=O)[O-])cc2)s1)(C(F)(F)F)C(F)(F)F)c1ccc(Cl)cc1	n	n	n	n	46	52	14
COc1ccc(NC(=O)Nc2ccc3c(c2)C(=O)N([C@H](C)CO)C[C@@H](C)[C@@H](CN(C)Cc2ccc4c(c2)OCO4)OCCCC[C@H](C)O3)cc1	n	n	x	n	n	x	x
CC1C(c2ccccc2)OCCN1C(=S)Nc1ccc(S(=O)(=O)N2CCCCC2)cc1 (stereo unspecified)	n	n	n	n	n	x	x
COc1ccc(OC)c(NC(=O)CSc2ncnc3sc(C)cc23)c1	23	n	n	n	72	64	34
COc1cc(NC(=O)C2CCCN(S(=O)(=O)c3ccc(Br)s3)C2)cc(OC)c1 (stereo unspecified)	n	n	x	n	n	x	x
O=C(CN1CCN(S(=O)(=O)c2cccs2)CC1)N1CCCCC1	n	n	n	n	n	x	x
CC(=O)Nc1ccc(S(=O)(=O)Nc2nc3ccccc3nc2N2CCc3ccccc3C2)cc1	n	n	n	n	49.5	60.1	24.6
CN(C)C(=O)[C@@H]1C[C@H]1[C@@H](NC(=O)OCc1ccccc1)c1ccccc1	n	n	n	n	n	x	x
O=C(Nc1ccccc1C(=O)Nc1nnc(C(F)(F)F)s1)c1ccccc1	n	n	n	n	38	72	33
CCOc1ccc(C(=O)Nc2nnc(S(=O)(=O)N(C)Cc3ccco3)s2)cc1	n	n	n	n	36	37	11
N=C1SC(c2ccccc2)C(=O)N1c1ncc(Cc2ccccc2)s1 (stereo unspecified)	n	n	n	n	44.6	56.6	19.0
Cn1nnnc1Sc1ncnc2scc(-c3ccccc3)c12	n	n	n	n	n	x	x
CC(C)CC(C(=O)Nc1oc(-c2ccco2)c(-c2ccco2)c1C#N)N1C(=O)c2ccccc2C1=O (stereo unspecified)	24.7	n	n	n	78.0	73.5	35.9
COc1ccc(C(=O)N2CCN(c3ccc(F)cc3)CC2)cc1S(=O)(=O)NC1CC1	n	n	n	n	n	x	x
CC(C)n1c(O)c(N=Nc2ccc(Cl)c(C(=O)O)c2)c2ccccc21	n	n	n	n	38	36	9.0
CN1C(=O)c2cc(NC(=O)Cc3cccs3)ccc2OC[C@@H]2O[C@@H](CC(=O)N[C@H]3CCN(Cc4ccccc4)C3)CC[C@@H]21	n	n	x	n	n	x	x
COc1ccc(NC2CC(=O)N(c3ccccc3)C2=O)cc1 (stereo unspecified)	n	n	n	n	n	x	x
Cc1ccc([N+](=O)[O-])cc1N(CC(=O)Nc1ccc(S(=O)(=O)Nc2cccc(C(F)(F)F)c2)cc1)S(C)(=O)=O	n	n	n	n	57.5	56.1	17.6
O=C(CCCN1C(=O)C(=Cc2ccc3c(c2)OCO3)SC1=S)Nc1ccc(C(=O)O)c(O)c1	n	n	x	n	76.6	78.0	45.1
CCCN1CCCCC(NC(=O)c2ccc3ccccc3c2)C1=O (stereo unspecified)	n	n	x	n	n	x	x
CC1(C(=O)NS(=O)(=O)c2cccc(C#N)c2)CCN1C(=O)Cc1ccc(-c2ccccc2)cc1 (stereo unspecified)	n	n	x	n	41.3	44.0	11.4
Cc1ccc(S(=O)(=O)Nc2nc(-c3ccc(F)cc3)cs2)cc1	n	n	n	n	62	56	15
SMILES	PRMT1 FP inh	mABHD4 FP	HTRA1 inh	SIAE primary	rCAG binder	rCAG bind conf	dCAG dye counter	others
COCCCNc1nc2ccccc2nc1NS(=O)(=O)c1cccc(Cl)c1	n	n	n	n	38.4	n	6.7
O=C(CCN1C(=O)/C(=C\c2ccccc2F)SC1=S)Nc1ccc(C(=O)O)c(O)c1	n	n	n	n	93.9	83.8	60.2
COc1ccccc1CNc1ccc(C(=O)O)cc1	n	n	n	n	n	x	x
Cc1ccccc1Cn1cc(COC(=O)Nc2ccc(F)cc2)nn1	n	n	x	n	n	x	x
COc1ccc(C)cc1NC(=S)NNC(=O)c1c(Br)cnn1C	n	n	n	n	53.9	n	4.4
Cc1noc(NS(=O)(=O)c2ccc(NC(=O)c3oc4ccc(Cl)cc4c3C)cc2)c1C	n	n	n	n	88	85	48
CCNc1nc2[nH]c(=O)c3c(c2s1)OC(N)=C(C#N)C3c1ccc(C)cc1 (stereo unspecified)	n	n	n	n	52.6	n	13.6
CC(=O)N1CCN(c2ccc(N3CCN(Cc4ccccc4)[C@@H](C)C3)c(C)c2)[C@H](C)C1	n	n	x	n	n	x	x
O=C(NCCc1nc2ccccc2n1CCOc1cc(F)ccc1F)C1CCCCC1	n	n	x	n	x	x	x
COC(=O)[C@]12C[C@H](CC(=O)N3CCCC3)C(=O)N(CCC3=CCCCC3)C1=C[C@H](C1CCCC1)O[C@@H]2C	n	n	x	n	n	x	x
OC(c1ccccc1)c1ncc(-c2cccc(C(F)(F)F)c2)[nH]1 (stereo unspecified)	n	n	x	n	n	x	x
Cc1nn(-c2ccccc2)c(Cl)c1/C=N/NS(=O)(=O)c1ccc(Br)cc1	n	n	n	n	48.3	42.0	11.0
CC(C)C(C(=O)NCc1ccccc1)N1CCN(c2ccccc2F)CC1 (stereo unspecified)	n	n	x	n	n	x	x
CC(C)(C)C(=O)NC(=S)Nc1ccc(S(=O)(=O)Nc2nccs2)cc1	n	n	n	n	n	x	x
CCOC(=O)c1ccc(NC(=O)CCCN2C(=O)NC3(CCCC3)C2=O)cc1	n	n	n	n	n	x	x
Cc1nn(-c2ccccc2)c2sc(-c3nnc(SCC(=O)O)o3)cc12	n	n	n	n	46	56	15
O=C(/C=C/c1ccc(Br)cc1)NC(=O)c1ccccc1O	n	n	n	n	n	x	x
CCOC(=O)CNC(=O)CSc1nnc(C)c(=O)[nH]1	n	n	n	n	n	x	x
C[C@@H]1ON(C)[C@H]2C[C@H]3c4[nH]c5cccc(Br)c5c4CCN3C(=O)[C@@H]12	n	n	x	n	n	x	x
COC(=O)C1CN(Cc2cn(CCC3OCCO3)nn2)CCS(=O)(=O)N1Cc1ccc(C)cc1 (stereo unspecified)	n	n	x	n	n	x	x
O=C1Nc2ccc3sc4ccccc4c3c2C1=O	n	n	x	n	36.3	n	13.9
O=c1ccn(C2CCCCC2)c(=O)[nH]1	n	n	x	n	n	x	x
